Experimental data as given in ChEMBL document CHEMBL2046365, “Total synthesis and antifungal activity of (2S,3R)-2-aminododecan-3-ol” (2012).
≈ marks a conversion by molar mass, not a printed value.

Columns and labels:
Type in all cases: functional
Candida parapsilosis = experiment: Antifungal activity against Candida parapsilosis MTCC 1744 after 24 hrs by well diffusion method
Procedure, shortened: (§1)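 Well diffusion on Mueller-Hinton agar plates, each surface-seeded with 0.1 mL of an MTCC Candida reference strain suspension at 1.5 × 10⁸ cfu/mL (0.5 McFarland). Compound added to 6.0 mm cork-bored wells at 300–1.4 per well; methanol well as negative control. Plates incubated 24 h at 30 °C. MIC taken as the lowest concentration giving an inhibition zone. Duplicates, mean reported.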

[Candida] aaseri = Antifungal activity against Candida aaseri MTCC 1962 after 24 hrs by well diffusion method; procedure, shortened: as §1
Nakaseomyces glabratus [1] = experiment: Antifungal activity against Candida glabrata MTCC 3019 after 24 hrs by well diffusion method; procedure, shortened: as §1
Candida albicans [2] = experiment: Antifungal activity against Candida albicans MTCC 183 after 24 hrs by well diffusion method; procedure, shortened: as §1
Candida albicans [3] = experiment: Antifungal activity against Candida albicans MTCC 7315 after 24 hrs by well diffusion method; procedure, shortened: as §1
Candida albicans [4] = experiment: Antifungal activity against Candida albicans MTCC 3958 after 24 hrs by well diffusion method; procedure, shortened: as §1
Candida albicans [5] = experiment: Antifungal activity against Candida albicans MTCC 854 after 24 hrs by well diffusion method; procedure, shortened: as §1
Candida albicans [6] = experiment: Antifungal activity against Candida albicans; procedure, shortened: as §1
Nakaseomyces glabratus [7] = experiment: Antifungal activity against Candida glabrata; procedure, shortened: as §1
[8] = Lodderomyces parapsilosis, MTCC 1744, 24 h
[9] = Yamadazyma aaseri, MTCC 1962, 24 h

Row | Molecule | MIC (Candida parapsilosis; [8]) [µg/mL] | MIC ([Candida] aaseri; [9]) [µg/mL] | MIC (Nakaseomyces glabratus [1]; MTCC 3019, 24 h) [µg/mL] | MIC (Candida albicans [2]; MTCC 183, 24 h) [µg/mL] | MIC (Candida albicans [3]; MTCC 7315, 24 h) [µg/mL] | MIC (Candida albicans [4]; MTCC 3958, 24 h) [µg/mL] | MIC (Candida albicans [5]; MTCC 854, 24 h) [µg/mL] | MIC (Candida albicans [6]) [µg/mL] | MIC (Nakaseomyces glabratus [7]) [µg/mL] | MIC (Candida parapsilosis) [µg/mL] | MIC ([Candida] aaseri) [µg/mL] | MIC (Nakaseomyces glabratus [1]) [µg/mL] | MIC (Candida albicans [2]) [µg/mL] | MIC (Candida albicans [3]) [µg/mL] | MIC (Candida albicans [4]) [µg/mL] | MIC (Candida albicans [5]) [µg/mL]
1 | CCCCCCCCC[C@@H](O)[C@H](C)N | 4.9 (≈ 24.3 µM) | 9.9 (≈ 49.2 µM) | 9.9 (≈ 49.2 µM) | 9.9 (≈ 49.2 µM) | 9.9 (≈ 49.2 µM) | 19.8 (≈ 98.3 µM) | 37.5 (≈ 186 µM) | 0.7 (≈ 3.48 µM) | 30 (≈ 149 µM) | – | – | – | – | – | – | –
2 | C[C@@H]1[C@H](O)[C@@H](C)/C=C/C=C/C=C/C=C/C=C/C=C/C=C/[C@H](O[C@@H]2O[C@H](C)[C@@H](O)[C@H](N)[C@@H]2O)C[C@@H]2O[C@](O)(C[C@@H](O)C[C@@H](O)[C@H](O)CC[C@@H](O)C[C@@H](O)CC(=O)O[C@H]1C)C[C@H](O)[C@H]2C(=O)O [AMPHOTERICIN B] | 300 (≈ 325 µM) | 300 (≈ 325 µM) | 300 (≈ 325 µM) | 300 (≈ 325 µM) | 300 (≈ 325 µM) | 300 (≈ 325 µM) | 300 (≈ 325 µM) | – | – | – | – | – | – | – | – | –
3 | OC(Cn1cncn1)(Cn1cncn1)c1ccc(F)cc1F [FLUCONAZOLE] | 18.8 (≈ 61.4 µM) | 75 (≈ 245 µM) | 75 (≈ 245 µM) | 37.5 (≈ 122 µM) | 37.5 (≈ 122 µM) | 75 (≈ 245 µM) | 37.5 (≈ 122 µM) | – | – | – | – | – | – | – | – | –
4 | Clc1ccc(COC(Cn2ccnc2)c2ccc(Cl)cc2Cl)c(Cl)c1 (configuration not stated) [MICONAZOLE] | 9.9 (≈ 23.8 µM) | 9.9 (≈ 23.8 µM) | 9.9 (≈ 23.8 µM) | 9.9 (≈ 23.8 µM) | 9.9 (≈ 23.8 µM) | 9.9 (≈ 23.8 µM) | 9.9 (≈ 23.8 µM) | – | – | – | – | – | – | – | – | –
5 | NYSTATIN | – | – | – | – | – | – | – | – | – | 150 | 150 | 150 | 150 | 150 | 150 | 150
